Measurements published in ChEMBL document CHEMBL5257027 (Eur J Med Chem, 2016).
Each block holds one molecule with its values, some of them ahead of it.

Columns and labels:
COLO 205 [1] = assay: Cytotoxicity against human COLO 205 cells; assay type: functional
In short: (§1)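 Run in the US NCI 58-cell-line screen covering nine cancer types (leukemia, NSCLC, colon, CNS, melanoma, ovarian, renal, prostate, breast). Five-dose mode gave GI50, TGI and LC50 values for each cell line. In the single-dose pre-screen, % inhibition was taken as 100 minus growth percentage.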

[2] = test system: Panel renal (Carcinoma cell lines); assay: Antiproliferative activity against human Panel renal (8 Carcinoma cell lines) assessed as reduction in mean cell growth; assay type: functional
In short: (§2)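 NCI five-dose testing across the 58-line panel gives GI50, TGI and LC50 for each line. Subpanel lines report mean GI50 for each of the nine cancer types.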

HOP-92 [3] = assay: Cytotoxicity against human HOP-92 cells; assay type: functional; in short: as §1
[4] = target: Epidermal growth factor receptor (Homo sapiens) (UniProt P00533); assay: Inhibition of EGFR (unknown origin) at 10 uM using […] as substrate incubated for 40 mins in presence of [gamma33P]ATP by scintillation counting based hotspot kinase assay relative to control
COLO 205 [5] = assay: Antiproliferative activity against human COLO 205 cells assessed as reduction in cell growth; assay type: functional; in short: as §2
PC-3 [6] = assay: Antiproliferative activity against human PC-3 cells assessed as reduction in cell growth; assay type: functional; in short: as §2
HOP-92 [7] = assay: Antiproliferative activity against human HOP-92 cells assessed as total growth inhibition; assay type: functional; in short: as §2
[8] = test system: Panel colon (Carcinoma cell lines); assay: Antiproliferative activity against human Panel colon (7 Carcinoma cell lines) assessed as reduction in mean cell growth; assay type: functional; in short: as §2
[9] = target: Tyrosine-protein kinase ABL1 (Homo sapiens) (UniProt P00519); assay: Inhibition of ABL (unknown origin) at 10 uM using […] as substrate incubated for 40 mins in presence of [gamma33P]ATP by scintillation counting based hotspot kinase assay relative to control
[10] = test system: Panel melanoma (Carcinoma cell lines); assay: Antiproliferative activity against human Panel melanoma (9 Carcinoma cell lines) assessed as reduction in mean cell growth; assay type: functional; in short: as §2
[11] = test system: Panel leukemia (Carcinoma cell lines); assay: Antiproliferative activity against human Panel leukemia (5 Carcinoma cell lines) assessed as reduction in mean cell growth; assay type: functional; in short: as §2
K562 [12] = assay: Antiproliferative activity against human K562 cells assessed as total growth inhibition; assay type: functional; in short: as §2
MDA-MB-468 [13] = assay: Cytotoxicity against human MDA-MB-468 cells; assay type: functional; settings: read-out: LC50 (the source's name); in short: as §1
Homo sapiens = species: Homo sapiens; assay: Inhibition of ABL […] mutant (unknown origin) at 10 uM using […] as substrate incubated for 40 mins in presence of [gamma33P]ATP by scintillation counting based hotspot kinase assay relative to control
HCT-15 [14] = assay: Antiproliferative activity against human HCT-15 cells assessed as reduction in cell growth; assay type: functional; in short: as §2
NCI/ADR-RES [15] = assay: Antiproliferative activity against human NCI/ADR-RES cells assessed as total growth inhibition; assay type: functional; in short: as §2
SNB-75 [16] = assay: Antiproliferative activity against human SNB-75 cells assessed as reduction in cell growth; assay type: functional; in short: as §2
HCT-15 [17] = assay: Cytotoxicity against human HCT-15 cells; assay type: functional; settings: read-out: LC50 (the source's name); in short: as §1
SNB-75 [18] = assay: Antiproliferative activity against human SNB-75 cells assessed as total growth inhibition; assay type: functional; in short: as §2
MDA-MB-468 [19] = assay: Antiproliferative activity against human MDA-MB-468 cells assessed as total growth inhibition; assay type: functional; in short: as §2
SNB-75 [20] = assay: Cytotoxicity against human SNB-75 cells; assay type: functional; settings: read-out: LC50 (the source's name); in short: as §1
SK-MEL-5 [21] = assay: Cytotoxicity against human SK-MEL-5 cells; assay type: functional; in short: as §1
RXF 393 [22] = assay: Antiproliferative activity against human RXF 393 cells assessed as reduction in cell growth; assay type: functional; in short: as §2
[23] = target: Serine/threonine-protein kinase B-raf (Homo sapiens) (UniProt P15056); assay: Inhibition of B-RAF (unknown origin) at 10 uM using […] as substrate incubated for 40 mins in presence of [gamma33P]ATP by scintillation counting based hotspot kinase assay relative to control
SK-MEL-5 [24] = assay: Antiproliferative activity against human SK-MEL-5 cells assessed as total growth inhibition; assay type: functional; in short: as §2
[25] = target: Mitogen-activated protein kinase 14 (Homo sapiens) (UniProt Q16539); assay: Inhibition of MAPK14 (p38 alpha) (unknown origin) at 10 uM using […] as substrate incubated for 40 mins in presence of [gamma33P]ATP by scintillation counting based hotspot kinase assay relative to control
HOP-92 [26] = assay: Antiproliferative activity against human HOP-92 cells assessed as reduction in cell growth; assay type: functional; in short: as §2
[27] = test system: Panel CNS (Carcinoma cell lines); assay: Antiproliferative activity against human Panel CNS (6 Carcinoma cell lines) assessed as reduction in mean cell growth; assay type: functional; in short: as §2
[28] = test system: Panel prostate (Carcinoma cell lines); assay: Antiproliferative activity against human Panel prostate (2 Carcinoma cell lines) assessed as reduction in mean cell growth; assay type: functional; in short: as §2
PC-3 [29] = assay: Cytotoxicity against human PC-3 cells; assay type: functional; in short: as §1
NCI/ADR-RES [30] = assay: Cytotoxicity against human NCI/ADR-RES cells; assay type: functional; in short: as §1
RXF 393 [31] = assay: Cytotoxicity against human RXF 393 cells; assay type: functional; in short: as §1
[32] = test system: Panel breast (Carcinoma cell lines); assay: Antiproliferative activity against human Panel breast (6 Carcinoma cell lines) assessed as reduction in mean cell growth; assay type: functional; in short: as §2
[33] = Antiproliferative activity against human Panel non-small cell lung cancer (8 Carcinoma cell lines) assessed as reduction in mean cell growth; assay type: functional; settings: Non-small cell lung cancer cell line; in short: as §2
RXF 393 [34] = assay: Antiproliferative activity against human RXF 393 cells assessed as total growth inhibition; assay type: functional; in short: as §2
HCT-15 [35] = assay: Antiproliferative activity against human HCT-15 cells assessed as total growth inhibition; assay type: functional; in short: as §2
[36] = target: RAF proto-oncogene serine/threonine-protein kinase (Homo sapiens, UniProt P04049); assay: Inhibition of RAF1 (unknown origin) at 10 uM using […] as substrate incubated for 40 mins in presence of [gamma33P]ATP by scintillation counting based hotspot kinase assay relative to control
[37] = Antiproliferative activity against human Panel NCI-58 (58 Carcinoma cell lines) assessed as reduction in mean cell growth at 10 uM; assay type: functional; set-up: scale not given: the % may be the effect or the level left
In short: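 NCI 58-cell-line screen covering leukemia, NSCLC, colon, CNS, melanoma, ovarian, renal, prostate and breast lines. Compounds given once at […] (micromolar per the line). Percent inhibition taken as 100 minus growth percent. Panel line reports the mean over all 58 lines.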

[38] = test system: Panel ovarian (Carcinoma cell lines); assay: Antiproliferative activity against human Panel ovarian (7 Carcinoma cell lines) assessed as reduction in mean cell growth; assay type: functional; in short: as §2
SK-MEL-5 [39] = assay: Antiproliferative activity against human SK-MEL-5 cells assessed as reduction in cell growth; assay type: functional; in short: as §2
[40] = test system: Serine/threonine-protein kinase B-raf (Homo sapiens), P15056 [V600E]; assay: Inhibition of B-RAF V600E mutant (unknown origin) at 10 uM using […] as substrate incubated for 40 mins in presence of [gamma33P]ATP by scintillation counting based hotspot kinase assay relative to control
L132 = assay: Cytotoxicity against human L132 cells assessed as reduction in cell growth at 31.3 to 100 uM relative to control; assay type: toxicity, cell-based; set-up: scale not given: the % may be the effect or the level left; settings: l132, 100 µM, dose 31.3-100 µM
K562 [41] = assay: Antiproliferative activity against human K562 cells assessed as reduction in cell growth; assay type: functional; in short: as §2
MDA-MB-468 [42] = assay: Antiproliferative activity against human MDA-MB-468 cells assessed as reduction in cell growth; assay type: functional; in short: as §2
NCI/ADR-RES [43] = assay: Antiproliferative activity against human NCI/ADR-RES cells assessed as reduction in cell growth; assay type: functional; in short: as §2
COLO 205 [44] = assay: Antiproliferative activity against human COLO 205 cells assessed as total growth inhibition; assay type: functional; in short: as §2
K562 [45] = assay: Cytotoxicity against human k562 cells; assay type: functional; settings: read-out: LC50 (the source's name); in short: as §1
PC-3 [46] = assay: Antiproliferative activity against human PC-3 cells assessed as total growth inhibition; assay type: functional; in short: as §2

Sequence of Serine/threonine-protein kinase B-raf (Homo sapiens) (P15056 whole entry): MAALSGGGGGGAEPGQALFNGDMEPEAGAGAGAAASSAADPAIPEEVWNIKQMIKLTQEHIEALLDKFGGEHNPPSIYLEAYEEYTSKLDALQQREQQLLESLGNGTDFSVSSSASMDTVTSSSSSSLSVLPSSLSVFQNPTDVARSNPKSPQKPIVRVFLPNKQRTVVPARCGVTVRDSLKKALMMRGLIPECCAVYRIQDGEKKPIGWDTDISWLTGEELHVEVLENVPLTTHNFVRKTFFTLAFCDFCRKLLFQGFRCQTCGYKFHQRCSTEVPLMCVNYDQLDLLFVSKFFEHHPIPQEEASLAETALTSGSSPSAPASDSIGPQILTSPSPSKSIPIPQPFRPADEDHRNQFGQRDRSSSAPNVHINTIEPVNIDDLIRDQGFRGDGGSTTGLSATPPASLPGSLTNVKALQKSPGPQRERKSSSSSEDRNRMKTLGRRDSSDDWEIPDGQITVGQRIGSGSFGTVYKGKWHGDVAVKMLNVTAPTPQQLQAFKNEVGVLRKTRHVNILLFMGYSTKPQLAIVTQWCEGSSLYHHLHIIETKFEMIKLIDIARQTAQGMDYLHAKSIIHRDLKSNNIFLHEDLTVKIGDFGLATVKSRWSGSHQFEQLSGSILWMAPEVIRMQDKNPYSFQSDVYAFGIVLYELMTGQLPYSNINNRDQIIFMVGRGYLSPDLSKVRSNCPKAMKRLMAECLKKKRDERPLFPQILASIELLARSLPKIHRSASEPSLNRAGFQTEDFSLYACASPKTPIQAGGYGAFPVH
Sequence of Mitogen-activated protein kinase 14 (Homo sapiens) (Q16539 whole entry): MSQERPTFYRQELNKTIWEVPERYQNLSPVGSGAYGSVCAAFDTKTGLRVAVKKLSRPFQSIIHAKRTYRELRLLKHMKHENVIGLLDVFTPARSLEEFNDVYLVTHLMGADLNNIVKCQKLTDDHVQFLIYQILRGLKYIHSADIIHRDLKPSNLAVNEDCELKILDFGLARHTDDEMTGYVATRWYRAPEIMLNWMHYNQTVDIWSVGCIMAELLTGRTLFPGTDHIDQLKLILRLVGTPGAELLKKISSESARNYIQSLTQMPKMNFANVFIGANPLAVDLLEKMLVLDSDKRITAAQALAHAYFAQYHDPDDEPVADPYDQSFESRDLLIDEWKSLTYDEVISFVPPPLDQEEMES
Sequence of Serine/threonine-protein kinase B-raf (Homo sapiens), P15056 [V600E] (P15056 whole entry V600E): as the sequence (P15056 whole entry) above, with V600E counted along it
Sequence of Tyrosine-protein kinase ABL1 (Homo sapiens) (P00519 whole entry): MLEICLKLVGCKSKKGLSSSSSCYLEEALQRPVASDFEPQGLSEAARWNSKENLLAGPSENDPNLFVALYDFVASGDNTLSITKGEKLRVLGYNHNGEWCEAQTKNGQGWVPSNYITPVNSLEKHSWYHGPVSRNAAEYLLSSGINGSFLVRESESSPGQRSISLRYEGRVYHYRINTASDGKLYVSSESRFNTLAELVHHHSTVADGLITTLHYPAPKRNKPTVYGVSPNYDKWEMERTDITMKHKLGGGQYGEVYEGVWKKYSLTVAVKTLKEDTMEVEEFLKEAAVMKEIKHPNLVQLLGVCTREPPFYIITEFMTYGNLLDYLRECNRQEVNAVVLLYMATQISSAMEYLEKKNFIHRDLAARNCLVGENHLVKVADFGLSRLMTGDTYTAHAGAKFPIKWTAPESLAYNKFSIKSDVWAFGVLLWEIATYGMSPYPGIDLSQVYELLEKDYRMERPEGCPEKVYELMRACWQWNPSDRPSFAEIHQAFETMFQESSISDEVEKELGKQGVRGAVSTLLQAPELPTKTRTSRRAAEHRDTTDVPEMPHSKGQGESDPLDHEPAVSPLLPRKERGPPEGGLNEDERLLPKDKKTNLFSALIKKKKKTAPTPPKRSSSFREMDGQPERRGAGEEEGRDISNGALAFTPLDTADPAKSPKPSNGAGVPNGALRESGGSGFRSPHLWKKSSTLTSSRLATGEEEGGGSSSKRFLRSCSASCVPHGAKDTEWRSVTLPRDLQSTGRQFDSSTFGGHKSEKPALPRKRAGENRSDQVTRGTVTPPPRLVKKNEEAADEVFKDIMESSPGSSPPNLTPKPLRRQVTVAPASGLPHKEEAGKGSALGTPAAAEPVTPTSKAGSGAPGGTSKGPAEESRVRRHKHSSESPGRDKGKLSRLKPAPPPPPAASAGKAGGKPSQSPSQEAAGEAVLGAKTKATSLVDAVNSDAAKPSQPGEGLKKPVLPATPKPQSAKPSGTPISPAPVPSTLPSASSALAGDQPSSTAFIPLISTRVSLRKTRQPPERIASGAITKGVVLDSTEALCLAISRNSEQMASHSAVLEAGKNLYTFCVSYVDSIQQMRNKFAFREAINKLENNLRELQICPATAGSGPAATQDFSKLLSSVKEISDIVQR
Sequence of RAF proto-oncogene serine/threonine-protein kinase (P04049 whole entry): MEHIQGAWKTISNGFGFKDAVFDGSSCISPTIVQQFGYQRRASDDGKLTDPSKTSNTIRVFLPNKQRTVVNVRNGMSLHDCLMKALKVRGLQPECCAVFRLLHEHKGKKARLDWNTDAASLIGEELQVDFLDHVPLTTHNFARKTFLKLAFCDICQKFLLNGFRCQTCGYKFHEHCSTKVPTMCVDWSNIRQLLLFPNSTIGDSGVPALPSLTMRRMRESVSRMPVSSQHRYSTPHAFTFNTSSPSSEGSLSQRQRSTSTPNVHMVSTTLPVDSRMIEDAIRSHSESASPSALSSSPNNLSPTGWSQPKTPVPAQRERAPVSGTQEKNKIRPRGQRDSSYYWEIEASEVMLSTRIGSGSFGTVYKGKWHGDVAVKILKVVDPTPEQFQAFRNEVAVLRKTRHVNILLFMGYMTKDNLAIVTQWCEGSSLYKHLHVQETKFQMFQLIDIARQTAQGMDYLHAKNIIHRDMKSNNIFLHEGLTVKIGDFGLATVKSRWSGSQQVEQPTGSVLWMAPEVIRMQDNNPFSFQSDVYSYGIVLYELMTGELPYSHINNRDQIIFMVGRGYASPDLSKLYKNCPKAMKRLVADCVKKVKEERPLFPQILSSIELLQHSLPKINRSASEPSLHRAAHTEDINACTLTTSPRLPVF
Sequence of Epidermal growth factor receptor (Homo sapiens) (P00533 whole entry): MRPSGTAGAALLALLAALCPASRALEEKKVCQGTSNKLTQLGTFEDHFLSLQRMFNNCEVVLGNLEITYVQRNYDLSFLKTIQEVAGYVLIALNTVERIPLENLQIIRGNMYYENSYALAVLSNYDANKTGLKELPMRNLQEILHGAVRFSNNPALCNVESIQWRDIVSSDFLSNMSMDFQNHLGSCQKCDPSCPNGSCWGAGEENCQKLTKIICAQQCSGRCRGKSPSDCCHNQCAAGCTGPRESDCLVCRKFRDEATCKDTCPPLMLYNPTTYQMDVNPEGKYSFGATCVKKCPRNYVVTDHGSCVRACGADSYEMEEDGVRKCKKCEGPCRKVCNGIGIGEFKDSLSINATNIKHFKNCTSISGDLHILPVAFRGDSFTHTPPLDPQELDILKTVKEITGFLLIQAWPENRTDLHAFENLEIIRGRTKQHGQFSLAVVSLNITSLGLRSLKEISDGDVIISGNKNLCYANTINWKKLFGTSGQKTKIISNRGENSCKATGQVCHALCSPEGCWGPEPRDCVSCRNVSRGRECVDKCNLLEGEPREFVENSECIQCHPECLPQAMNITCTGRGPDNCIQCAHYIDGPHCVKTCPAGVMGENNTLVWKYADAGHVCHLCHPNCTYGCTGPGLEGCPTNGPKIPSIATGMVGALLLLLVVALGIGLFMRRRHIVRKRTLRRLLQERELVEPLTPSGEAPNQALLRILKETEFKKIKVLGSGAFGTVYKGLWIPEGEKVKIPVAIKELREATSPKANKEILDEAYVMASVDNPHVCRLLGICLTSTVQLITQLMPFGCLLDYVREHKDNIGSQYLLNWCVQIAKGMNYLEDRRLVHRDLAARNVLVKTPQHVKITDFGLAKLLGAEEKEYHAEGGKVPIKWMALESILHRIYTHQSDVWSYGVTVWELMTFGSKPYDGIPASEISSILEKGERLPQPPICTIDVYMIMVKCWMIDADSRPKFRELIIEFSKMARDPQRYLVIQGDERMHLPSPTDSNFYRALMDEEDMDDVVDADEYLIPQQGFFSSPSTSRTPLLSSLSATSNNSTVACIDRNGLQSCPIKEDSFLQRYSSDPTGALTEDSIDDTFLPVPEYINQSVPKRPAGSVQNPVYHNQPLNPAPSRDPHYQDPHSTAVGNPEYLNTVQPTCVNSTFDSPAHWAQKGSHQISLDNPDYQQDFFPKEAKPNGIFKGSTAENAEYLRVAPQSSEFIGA

SMILES: O=C(NCCCNc1cc(-c2cn(-c3ccccc3)nc2-c2cccc(O)c2)ccn1)c1ccc(F)cc1
LC50 (lethal concentration 50%) (COLO 205 [1]): 7.6 µM
GI50 [2]: 2.84 µM
LC50 (HOP-92 [3]): 7.38 µM
inhibition [4]: 15.7%
GI50 (COLO 205 [5]): 1.6 µM
GI50 (PC-3 [6]): 2.81 µM
TGI (HOP-92 [7]): 3.28 µM
GI50 [8]: 2.16 µM
inhibition [9]: 16.1%
GI50 [10]: 1.91 µM
GI50 [11]: 1.98 µM
TGI (K562 [12]): 4.83 µM
CC50 (MDA-MB-468 [13]): 6.92 µM
inhibition (Homo sapiens): 14.6%
GI50 (HCT-15 [14]): 1.77 µM
TGI (NCI/ADR-RES [15]): 5.82 µM
GI50 (SNB-75 [16]): 5.19 µM
CC50 (HCT-15 [17]): 8.09 µM
TGI (SNB-75 [18]): 12.5 µM
TGI (MDA-MB-468 [19]): 3.43 µM
CC50 (SNB-75 [20]): 74 µM
LC50 (SK-MEL-5 [21]): 5.72 µM
GI50 (RXF 393 [22]): 1.63 µM
inhibition [23]: 22.5%
TGI (SK-MEL-5 [24]): 3.15 µM
inhibition [25]: 66.6%
GI50 (HOP-92 [26]): 2.13 µM
GI50 [27]: 3.29 µM
GI50 [28]: 3.72 µM
LC50 (PC-3 [29]): 44.3 µM
LC50 (NCI/ADR-RES [30]): 29.7 µM
LC50 (RXF 393 [31]): 5.99 µM
GI50 [32]: 1.89 µM
GI50 [33]: 3.12 µM
TGI (RXF 393 [34]): 3.03 µM
TGI (HCT-15 [35]): 3.71 µM
inhibition [36]: 36.4%
Activity [37]: >80%
GI50 [38]: 3.46 µM
GI50 (SK-MEL-5 [39]): 1.61 µM
inhibition [40]: 40.1%
Activity (L132): 50%
GI50 (K562 [41]): 1.93 µM
GI50 (MDA-MB-468 [42]): 1.59 µM
GI50 (NCI/ADR-RES [43]): 2.2 µM
TGI (COLO 205 [44]): 3.78 µM
CC50 (K562 [45]): 100 µM
TGI (PC-3 [46]): 5.24 µM

SMILES: O=C(NCCCNc1cc(-c2cn(-c3ccccc3)nc2-c2cccc(O)c2)ccn1)c1ccccc1
LC50 (lethal concentration 50%) (COLO 205 [1]): 7.88 µM
GI50 [2]: 3.63 µM
LC50 (HOP-92 [3]): 100 µM
inhibition [4]: 3.72%
GI50 (COLO 205 [5]): 1.71 µM
GI50 (PC-3 [6]): 2.1 µM
TGI (HOP-92 [7]): 24.5 µM
GI50 [8]: 2.3 µM
inhibition [9]: 16%
GI50 [10]: 2.3 µM
GI50 [11]: 1.62 µM
inhibition (Homo sapiens): 9.61%
GI50 (HCT-15 [14]): 1.51 µM
TGI (NCI/ADR-RES [15]): 9.79 µM
GI50 (SNB-75 [16]): 1.68 µM
CC50 (HCT-15 [17]): 100 µM
TGI (SNB-75 [18]): 46.9 µM
TGI (MDA-MB-468 [19]): 3.36 µM
CC50 (SNB-75 [20]): 100 µM
LC50 (SK-MEL-5 [21]): 6.54 µM
GI50 (RXF 393 [22]): 1.97 µM
inhibition [23]: 10.8%
TGI (SK-MEL-5 [24]): 3.12 µM
inhibition [25]: 74.5%
GI50 (HOP-92 [26]): 1.7 µM
GI50 [27]: 3.6 µM
GI50 [28]: 3.69 µM
LC50 (PC-3 [29]): 100 µM
LC50 (NCI/ADR-RES [30]): 100 µM
LC50 (RXF 393 [31]): 100 µM
GI50 [32]: 2.13 µM
GI50 [33]: 3.4 µM
TGI (RXF 393 [34]): 6.2 µM
TGI (HCT-15 [35]): 5.12 µM
inhibition [36]: 39.6%
Activity [37]: >80%
GI50 [38]: 4.17 µM
GI50 (SK-MEL-5 [39]): 1.49 µM
inhibition [40]: 34.4%
GI50 (K562 [41]): 0.75 µM
GI50 (MDA-MB-468 [42]): 1.38 µM
GI50 (NCI/ADR-RES [43]): 2.67 µM
TGI (COLO 205 [44]): 3.67 µM
CC50 (K562 [45]): 100 µM
TGI (PC-3 [46]): 15.2 µM

GI50 (COLO 205 [5]): 3.33 µM
GI50 (PC-3 [6]): 3.18 µM
GI50 (HCT-15 [14]): 3.4 µM
GI50 (SK-MEL-5 [39]): 1.54 µM
GI50 (K562 [41]): 3.69 µM
GI50 (MDA-MB-468 [42]): 1.95 µM
SMILES: COc1cccc(-c2nn(-c3ccccc3)cc2-c2ccnc(NCCCNC(=O)c3cccc(C(F)(F)F)c3)c2)c1
GI50 (SNB-75 [16]): 17 µM
GI50 (RXF 393 [22]): 2.2 µM
GI50 (HOP-92 [26]): 2.48 µM
GI50 (NCI/ADR-RES [43]): 3.54 µM
